Measured values as given in ChEMBL document CHEMBL2010670, “Discovery of a clinical stage multi-kinase inhibitor sodium (E)-2-{2-methoxy-5-[(2',4',6'-trimethoxystyrylsulfonyl)methyl]phenylamino}acetate (ON 01910.Na): synthesis, structure-activity relationship, and biological activity” (J Med Chem, 2011).

Legend:
Assay type in all cases: functional, cell-based
K562 = assay: Cytotoxicity against human K562 cells after 96 hrs by trypan blue exclusion assay; settings: Homo sapiens, K562, 96 h
How it was run: (§1)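 Cells grown in DMEM or RPMI with 10% FBS and penicillin-streptomycin, seeded at 1.0 × 10⁵ cells/mL/well in 6-well dishes. Compound added at a range of concentrations 24 h after seeding. Viable cells counted by trypan blue exclusion from duplicate wells after 96 h of exposure; dose-response end point.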

DU-145 = assay: Cytotoxicity against human DU145 cells after 96 hrs by trypan blue exclusion assay; settings: Homo sapiens, DU-145, 96 h; how it was run: as §1
[1] = Cytotoxicity against multidrug-resistant human MES-SA/Dx5 cells assessed as cell viability after 96 hrs by trypan blue exclusion; settings: MES-SA/Dx5, 96 h
How it was run: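 Cells grown in DMEM or RPMI with 10% FBS and 1 unit/mL penicillin-streptomycin, seeded at 1.0 × 10⁵ cells/mL/well in 6-well dishes; compound added 24 h later at various concentrations. After 96 h of treatment, viable cells counted by trypan blue exclusion in duplicate wells; dose-response end point.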

[2] = Cytotoxicity against human MES-SA cells assessed as cell viability after 96 hrs by trypan blue exclusion; how it was run: as §1

`COc1ccc(CS(=O)(=O)/C=C/c2c(OC)cc(OCCCC(=O)O)cc2OC)cc1N` showed an IC50 (K562) of 20000 nM and an IC50 (DU-145) of 25000 nM.

For `COc1cc(OC)c(/C=C/SCc2ccc(OC)c(N)c2)c(OC)c1`, the IC50 (K562) was 30 nM and the IC50 (DU-145) was 50 nM.

`COC(=O)CCNc1cc(CS(=O)(=O)/C=C/c2c(OC)cc(OC)cc2OC)ccc1OC` gave an IC50 (K562) of 1000 nM and an IC50 (DU-145) of 1500 nM.

Molecule `COc1ccc(N)cc1CS(=O)(=O)/C=C/c1c(OC)cccc1OC` has an IC50 (K562) of 25000 nM and an IC50 (DU-145) of 25000 nM.

`COc1cc(OC)c(/C=C/S(=O)(=O)Cc2ccc(Cl)cc2N)c(OC)c1` showed an IC50 (K562) of 2500 nM and an IC50 (DU-145) of 2500 nM.

Work on `COc1ccc(CS(=O)(=O)/C=C/c2cc(F)c(F)cc2F)cc1N` yielded an IC50 (K562) of 15000 nM and an IC50 (DU-145) of 5000 nM.

`COc1ccc(C(Nc2cc(CS(=O)(=O)/C=C/c3c(OC)cc(OC)cc3OC)ccc2OC)C(=O)O)cc1` (centres undefined) gave an IC50 (K562) of 15 nM and an IC50 (DU-145) of 100 nM.

`COc1cc(OC)c(/C=C/[S+]([O-])Cc2ccc(OC)c(N)c2)c(OC)c1` (centres undefined) showed an IC50 (K562) of 20 nM and an IC50 (DU-145) of 40 nM.

`COc1cc(OC)c(/C=C/SCc2ccc(OC)c([N+](=O)[O-])c2)c(OC)c1` gave an IC50 (K562) of 5000 nM and an IC50 (DU-145) of 5000 nM.

For `COc1cc(OC)c(/C=C/S(=O)(=O)Cc2ccc(OC)c(N[C@@H](C)C(=O)O)c2)c(OC)c1`, the IC50 (K562) was 15 nM and the IC50 (DU-145) was 25 nM.

With `COc1cc(OC)c(/C=C/S(=O)(=O)Cc2ccc(OC)c([N+](=O)[O-])c2)c(OC)c1` the IC50 (K562) was 2500 nM and the IC50 (DU-145) was 2500 nM.

With `COc1ccc(CS(=O)(=O)/C=C/c2c(OC)cc(O)cc2OC)cc1[N+](=O)[O-]` the IC50 (K562) was 5000 nM and the IC50 (DU-145) was 5000 nM.

`COc1ccc(/C=C/S(=O)(=O)Cc2ccc(OC)c([N+](=O)[O-])c2)cc1` showed an IC50 (K562) of 25000 nM and an IC50 (DU-145) of 25000 nM.

Molecule `COC(=O)C(Nc1cc(CS(=O)(=O)/C=C/c2c(OC)cc(OC)cc2OC)ccc1OC)C(F)(F)F` (centres undefined) has an IC50 (K562) of 250 nM and an IC50 (DU-145) of 250 nM.

`COc1cc(OC)c(/C=C/S(=O)(=O)Cc2ccc(OC)c(NC(F)(F)C(=O)O)c2)c(OC)c1` gave an IC50 (K562) of 150 nM and an IC50 (DU-145) of 150 nM.

`COc1ccc(CS(=O)(=O)/C=C/c2c(OC)cc(OC)cc2OC)c(N)c1` gave an IC50 (K562) of 25 nM and an IC50 (DU-145) of 25 nM.

With `COc1ccc(CS(=O)(=O)/C=C/c2c(OC)cccc2OC)c([N+](=O)[O-])c1` the IC50 (K562) was 50000 nM and the IC50 (DU-145) was 50000 nM.

`COc1ccccc1/C=C/S(=O)(=O)Cc1ccc(OC)c([N+](=O)[O-])c1` showed an IC50 (K562) of 20000 nM and an IC50 (DU-145) of 20000 nM.

With `COC(=O)CNc1cc(CS(=O)(=O)/C=C/c2c(OC)cc(OC)cc2OC)ccc1OC` the IC50 (K562) was 100 nM and the IC50 (DU-145) was 100 nM.

Work on `COC(=O)C(C)(C)Nc1cc(CS(=O)(=O)/C=C/c2c(OC)cc(OC)cc2OC)ccc1OC` yielded an IC50 (K562) of 800 nM and an IC50 (DU-145) of 2500 nM.

`COc1cc(OC)c(/C=C/S(=O)(=O)Cc2ccc(F)c([N+](=O)[O-])c2)c(OC)c1` showed an IC50 (K562) of 25000 nM and an IC50 (DU-145) of 25000 nM.

For `COc1cc(OC)c(/C=C/S(=O)(=O)Cc2cc(N)ccc2OC)c(OC)c1`, the IC50 (K562) was 7500 nM and the IC50 (DU-145) was 7500 nM.

`CC(=O)O[C@H]1C(=O)[C@@]2(C)[C@H]([C@H](OC(=O)c3ccccc3)[C@]3(O)C[C@H](OC(=O)[C@H](O)[C@@H](NC(=O)c4ccccc4)c4ccccc4)C(C)=C1C3(C)C)[C@]1(OC(C)=O)CO[C@@H]1C[C@@H]2O` [PACLITAXEL] showed an IC50 [1] of 750 nM and an IC50 [2] of 4 nM.

`COc1cc(OC)c(/C=C/S(=O)(=O)Cc2ccc(Br)c(N)c2)c(OC)c1` gave an IC50 (K562) of 750 nM and an IC50 (DU-145) of 750 nM.

Work on `COc1cc(OC)c(/C=C/S(=O)(=O)Cc2ccc(OC)c(NC(C(=O)O)c3ccccc3)c2)c(OC)c1` (centres undefined) yielded an IC50 (K562) of 15 nM and an IC50 (DU-145) of 20 nM.

`COC(=O)CNc1cc(CS(=O)(=O)/C=C/c2cc(OC)c(OC)c(OC)c2)ccc1OC` gave an IC50 (K562) of 30000 nM and an IC50 (DU-145) of 75000 nM.

With `COc1cc(OC)c(/C=C/S(=O)(=O)Cc2ccc(OC)c(NC(C(=O)O)c3ccc(F)cc3)c2)c(OC)c1` (centres undefined) the IC50 (K562) was 80 nM and the IC50 (DU-145) was 150 nM.

`COc1ccc(CS(=O)(=O)/C=C/c2cc(OC)c(OC)c(OC)c2)cc1N` gave an IC50 (K562) of 250 nM and an IC50 (DU-145) of 3000 nM.

Molecule `COc1ccc(CS(=O)(=O)/C=C/c2cc(OC)c(OC)cc2OC)cc1N` has an IC50 (K562) of 250 nM and an IC50 (DU-145) of 250 nM.

For `COc1cc(OC)c(/C=C/S(=O)(=O)Cc2ccc(OC)c(NC(C(=O)O)c3ccc(Cl)cc3)c2)c(OC)c1` (centres undefined), the IC50 (K562) was 250 nM and the IC50 (DU-145) was 400 nM.

`COc1cc(OC)c(/C=C/S(=O)(=O)Cc2ccc(Cl)c(N)c2)c(OC)c1` gave an IC50 (K562) of 10 nM and an IC50 (DU-145) of 10 nM.

Molecule `COc1ccc(CS(=O)(=O)/C=C/c2ccccc2OC)cc1N` has an IC50 (K562) of 7500 nM and an IC50 (DU-145) of 7500 nM.

`COC(=O)C(Nc1cc(CS(=O)(=O)/C=C/c2c(OC)cc(OC)cc2OC)ccc1OC)c1ccccc1` (centres undefined) gave an IC50 (K562) of 30 nM and an IC50 (DU-145) of 75 nM.

Work on `COc1cc(OC)c(/C=C/S(=O)(=O)Cc2ccc(OC)c(NC(C)(C)C(=O)O)c2)c(OC)c1` yielded an IC50 (K562) of 7.5 nM and an IC50 (DU-145) of 150 nM.

`COC(=O)C(F)(F)Nc1cc(CS(=O)(=O)/C=C/c2c(OC)cc(OC)cc2OC)ccc1OC` gave an IC50 (K562) of 250 nM and an IC50 (DU-145) of 250 nM.

`COc1cc(OC)c(/C=C/S(=O)(=O)Cc2ccc(F)c(N)c2)c(OC)c1` gave an IC50 (K562) of 2500 nM and an IC50 (DU-145) of 2500 nM.

Molecule `COc1ccc(CS(=O)(=O)/C=C/c2c(OC)cccc2OC)cc1N` has an IC50 (K562) of 50 nM and an IC50 (DU-145) of 50 nM.

With `COc1ccc(OC)c(/C=C/S(=O)(=O)Cc2ccc(OC)c(N)c2)c1` the IC50 (K562) was 750 nM and the IC50 (DU-145) was 750 nM.

Work on `COc1ccc(/C=C/S(=O)(=O)Cc2ccc(OC)c(N)c2)c(OC)c1` yielded an IC50 (K562) of 500 nM and an IC50 (DU-145) of 500 nM.

In the case of `COc1ccc(CS(=O)(=O)/C=C/c2c(OC)cccc2OC)c(N)c1`, the IC50 (K562) is reported as 750 nM and the IC50 (DU-145) is reported as 750 nM.

In the case of `COc1cc(OC)c(/C=C/S(=O)(=O)Cc2ccc(OC)c(NC(C(=O)O)c3ccc(Br)cc3)c2)c(OC)c1` (centres undefined), the IC50 (K562) is reported as 200 nM and the IC50 (DU-145) is reported as 300 nM.

`COc1cc(OC)c(/C=C/S(=O)(=O)Cc2ccc(OC)cc2[N+](=O)[O-])c(OC)c1` showed an IC50 (K562) of 20000 nM and an IC50 (DU-145) of 20000 nM.

`COc1cc(OC)c(/C=C/S(=O)(=O)Cc2ccc(Br)c([N+](=O)[O-])c2)c(OC)c1` gave an IC50 (K562) of 25000 nM and an IC50 (DU-145) of 25000 nM.

Work on `COc1cc(OC)c(/C=C/S(=O)(=O)Cc2ccc(OC)c(NCCC(=O)O)c2)c(OC)c1` yielded an IC50 (K562) of 5000 nM and an IC50 (DU-145) of 5000 nM.

In the case of `COc1ccc(CS(=O)(=O)/C=C/c2cc(OC)c(OC)c(OC)c2)cc1NCC(=O)O`, the IC50 (K562) is reported as 3000 nM and the IC50 (DU-145) is reported as 5000 nM.

`COc1cc(OC)c(/C=C/[S+]([O-])Cc2ccc(OC)c([N+](=O)[O-])c2)c(OC)c1` (centres undefined) showed an IC50 (K562) of 15000 nM and an IC50 (DU-145) of 15000 nM.

`COc1ccc(CS(=O)(=O)/C=C/c2c(OC)cc(O)cc2OC)cc1N` gave an IC50 (K562) of 300 nM and an IC50 (DU-145) of 200 nM.

With `COc1ccc(CS(=O)(=O)/C=C/c2c(OC)cccc2OC)cc1[N+](=O)[O-]` the IC50 (K562) was 20000 nM and the IC50 (DU-145) was 20000 nM.

Work on `COC(=O)C(Nc1cc(CS(=O)(=O)/C=C/c2c(OC)cc(OC)cc2OC)ccc1OC)c1ccc(Cl)cc1` (centres undefined) yielded an IC50 (K562) of 200 nM and an IC50 (DU-145) of 400 nM.

In the case of `COC(=O)C(Nc1cc(CS(=O)(=O)/C=C/c2c(OC)cc(OC)cc2OC)ccc1OC)c1ccc(F)cc1` (centres undefined), the IC50 (K562) is reported as 800 nM and the IC50 (DU-145) is reported as 300 nM.

`COC(=O)C(Nc1cc(CS(=O)(=O)/C=C/c2c(OC)cc(OC)cc2OC)ccc1OC)c1ccc(OC)cc1` (centres undefined) gave an IC50 (K562) of 150 nM and an IC50 (DU-145) of 250 nM.

`COc1ccc(CS(=O)(=O)/C=C/c2c(F)cc(F)cc2F)cc1N` showed an IC50 (K562) of 800 nM and an IC50 (DU-145) of 2000 nM.

For `COC(=O)C(Nc1cc(CS(=O)(=O)/C=C/c2c(OC)cc(OC)cc2OC)ccc1OC)c1ccc(Br)cc1` (centres undefined), the IC50 (K562) was 200 nM and the IC50 (DU-145) was 300 nM.

`COc1cc(OC)c(/C=C/S(=O)(=O)Cc2ccc(OC)c(NC(C(=O)O)C(F)(F)F)c2)c(OC)c1` (centres undefined) showed an IC50 (K562) of 75 nM and an IC50 (DU-145) of 20 nM.

`COC(=O)[C@H](C)Nc1cc(CS(=O)(=O)/C=C/c2c(OC)cc(OC)cc2OC)ccc1OC` showed an IC50 (K562) of 200 nM and an IC50 (DU-145) of 750 nM.

In the case of `COc1ccc(/C=C/S(=O)(=O)Cc2ccc(OC)c(N)c2)cc1`, the IC50 (K562) is reported as 2500 nM and the IC50 (DU-145) is reported as 2500 nM.

In the case of `COc1cc(OC)c(/C=C/S(=O)(=O)Cc2ccc(OC)c(NCC(=O)O)c2)c(OC)c1` [RIGOSERTIB], the IC50 (K562) is reported as 7.5 nM and the IC50 (DU-145) is reported as 75 nM.
